According to ChEMBL document CHEMBL1138326, “Structure-based design, synthesis, and biological evaluation of indomethacin derivatives as cyclooxygenase-2 inhibiting nitric oxide donors” (J Med Chem, 2007):
The source made the active and inactive calls. The rule behind the calls is not given here.

Assays:
Rattus norvegicus [1] = assay: Toxicity in Sprague-Dawley rat assessed as reduction of gastric lesion score at 45 umol/kg, po; type: organism-based, Stomach; design: scale not given: the % may be the effect or the level left; settings: in vivo
Procedure, shortened: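 Rats fasted 18 h; compound homogenized in 0.5% methocel and gavaged at 1 mL/kg. Killed 3 h after dosing. Stomach opened along the greater curvature and photographed. Hemorrhagic lesion lengths scored blind and summed as the total lesion score. Means ± SEM, 4–12 animals; ANOVA with Dunnett's test.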

Rattus norvegicus [2] = assay: Antiinflammatory activity against Sprague-Dawley rat carrageenan air-pouch model assessed as reduction of prostaglandin E2 at 45 umol/kg, po; type: functional; design: scale not given: the % may be the effect or the level left
Procedure, shortened: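 Air pouches raised by sc injection of 20 mL sterile air (day -6) plus 10 mL on day -3; rats fasted 18 h. Compound suspended in 0.5% methocel given orally 1 h before intrapouch carrageenan (1 mL of 1.0% in saline). Exudate collected 4 h later after PBS/heparin lavage; PGE2 by enzyme immunoassay. Means ± SEM, n = 6–22; ANOVA with Dunnett's test vs vehicle.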

[3] = target: T1, Prostaglandin G/H synthase 1 (Homo sapiens, UniProt P23219); assay: Inhibition of COX1 in human whole blood assessed as effect on A23187-induced thromboxane B2 production at 3 uM relative to control; values are per cent of control
T1 sequence (P23219 whole entry): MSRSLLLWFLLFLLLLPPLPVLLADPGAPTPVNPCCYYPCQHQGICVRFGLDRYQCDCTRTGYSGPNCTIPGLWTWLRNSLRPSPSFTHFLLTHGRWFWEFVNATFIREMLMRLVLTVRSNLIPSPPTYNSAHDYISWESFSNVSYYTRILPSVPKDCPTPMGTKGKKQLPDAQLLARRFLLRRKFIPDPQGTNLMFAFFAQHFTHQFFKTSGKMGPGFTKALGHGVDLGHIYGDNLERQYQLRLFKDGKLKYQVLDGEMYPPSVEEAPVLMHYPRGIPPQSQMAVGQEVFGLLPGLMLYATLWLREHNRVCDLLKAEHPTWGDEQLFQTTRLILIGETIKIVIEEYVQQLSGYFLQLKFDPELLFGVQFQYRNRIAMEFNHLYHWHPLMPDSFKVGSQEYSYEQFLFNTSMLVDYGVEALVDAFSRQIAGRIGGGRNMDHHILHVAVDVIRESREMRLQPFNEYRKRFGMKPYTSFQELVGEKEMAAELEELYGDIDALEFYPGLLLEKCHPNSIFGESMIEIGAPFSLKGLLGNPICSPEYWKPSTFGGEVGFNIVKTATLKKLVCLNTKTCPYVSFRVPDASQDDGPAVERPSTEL

[4] = target: T1, Prostaglandin G/H synthase 1; assay: Inhibition of COX1 in human whole blood assessed as effect on A23187-induced thromboxane B2 production; type: tissue-based
[5] = target: T1, Prostaglandin G/H synthase 1; assay: Inhibition of COX1 in human whole blood assessed as effect on A23187-induced thromboxane B2 production at 10 uM relative to control; values are per cent of control
[6] = target: T1, Prostaglandin G/H synthase 1; assay: Inhibition of COX1 in human whole blood assessed as effect on A23187-induced thromboxane B2 production at 1 uM relative to control; values are per cent of control
[7] = target: T2, Prostaglandin G/H synthase 2 (Homo sapiens) (UniProt P35354); assay: Inhibition of COX2 in human whole blood assessed as effect on LPS-induced thromboxane B2 production at 30 uM relative to control; values are per cent of control
T2 sequence (whole entry): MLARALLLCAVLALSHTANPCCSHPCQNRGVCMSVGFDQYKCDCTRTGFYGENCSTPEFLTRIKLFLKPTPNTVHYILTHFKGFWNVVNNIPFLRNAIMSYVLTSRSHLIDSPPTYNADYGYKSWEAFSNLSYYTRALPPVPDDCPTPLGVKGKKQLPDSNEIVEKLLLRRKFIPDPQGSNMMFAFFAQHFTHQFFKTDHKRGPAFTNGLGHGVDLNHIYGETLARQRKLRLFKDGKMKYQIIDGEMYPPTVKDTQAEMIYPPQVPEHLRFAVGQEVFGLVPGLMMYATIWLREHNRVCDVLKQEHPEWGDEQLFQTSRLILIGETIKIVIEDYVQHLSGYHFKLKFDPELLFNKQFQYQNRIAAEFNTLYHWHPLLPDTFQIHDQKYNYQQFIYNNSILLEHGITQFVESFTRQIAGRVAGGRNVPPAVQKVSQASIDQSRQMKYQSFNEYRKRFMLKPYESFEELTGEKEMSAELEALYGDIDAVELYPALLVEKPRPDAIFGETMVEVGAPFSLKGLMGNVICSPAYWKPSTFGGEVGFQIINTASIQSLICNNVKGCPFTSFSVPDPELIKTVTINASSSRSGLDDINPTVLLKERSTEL

[8] = target: T1, Prostaglandin G/H synthase 1; assay: Inhibition of COX1 in human whole blood assessed as effect on A23187-induced thromboxane B2 production at 30 uM relative to control; values are per cent of control
Rattus norvegicus [9] = assay: Antiinflammatory activity against intrapouch dosed Sprague-Dawley rat carrageenan air-pouch model assessed as reduction of prostaglandin E2 at 45 umol/kg; type: functional; design: scale not given: the % may be the effect or the level left
Procedure, shortened: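 Air pouch made with 20 mL sterile air sc on day -6 and 10 mL more on day -3; rats fasted 18 h. Compound in 0.5% methocel injected into the pouch 1 h before carrageenan (1 mL of 1.0% in saline). After 4 h, exudate recovered with PBS/heparin and assayed for PGE2 by enzyme immunoassay.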

[10] = target: T1, Prostaglandin G/H synthase 1; assay: Inhibition of COX1 in human whole blood assessed as effect on A23187-induced thromboxane B2 production at 100 uM relative to control; values are per cent of control
Rattus norvegicus [11] = assay: Gastric sparing effect in Sprague-Dawley rat assessed as reduction of aspirin-induced gastric damage at 45 umol/kg, po; type: ADME, organism-based, Stomach; design: scale not given: the % may be the effect or the level left; settings: in vivo
Procedure, shortened: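 Aspirin (25 mg/kg, in 1.0% methocel) gavaged at 1.0 mL/kg; test compound in 0.5% methocel gavaged 2 min later. Rats killed after 3 h and stomachs scored as summed hemorrhagic lesion lengths. Six groups, 3–11 rats each; ANOVA with Newman-Keuls test.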

Rattus norvegicus [12] = assay: Increase in nitrite plus nitrate levels in Sprague-Dawley rat at 45 umol/kg, po; type: functional, organism-based
Procedure, shortened: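 Plasma taken by cardiac puncture 4 h after oral dosing (0.5% methylcellulose vehicle), at the end of the air-pouch experiment. Total NOx (nitrite plus nitrate) measured with a fluorometric kit. Means ± SEM, n = 3; ANOVA with Dunnett's test vs vehicle.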

Homo sapiens = species on record: Homo sapiens; assay: Selectivity for human COX2 over human COX1
[13] = target: T2, Prostaglandin G/H synthase 2 (Homo sapiens); assay: Inhibition of COX2 in human whole blood assessed as effect on LPS-induced thromboxane B2 production at 100 uM relative to control; values are per cent of control

residual activity [3] | IC50 [4] | residual activity [5] | residual activity [6] | residual activity [7] | residual activity [8] | residual activity [10] | Ratio IC50 (Homo sapiens) | residual activity [13] | SMILES | Activity (Rattus norvegicus [1]) | Activity (Rattus norvegicus [2]) | Activity (Rattus norvegicus [9]) | Activity (Rattus norvegicus [11]) | Activity (Rattus norvegicus [12])
46% | 3.3 µM | 37% | 91% | 0% | 11% | 6% |  |  | COc1ccc2c(c1)c(CC(=O)NCCCO)c(C)n2C(=O)c1ccc(Cl)cc1 | 98% | 85% | 97% |  | 
65% | 6 µM | 31% | 77% | 1% | 7% | 0% | 5 |  | COc1ccc2c(c1)c(CC(=O)NCCCO[N+](=O)[O-])c(C)n2C(=O)c1ccc(Cl)cc1 | 98% | 71% | 99% | 85% | Active
72% | 15.9 µM | 70% | 98% | 3% | 41% | 13% |  | 0% | COc1cc2c(CC(=O)NCCCO[N+](=O)[O-])c(C)n(C(=O)c3ccc(Cl)cc3)c2cc1Cl |  |  |  |  | 
